Source: ChEMBL document CHEMBL1667761, “3-benzylamino-β-carboline derivatives induce apoptosis through G2/M arrest in human carcinoma cells HeLa S-3” (Eur J Med Chem, 2011)
Calls of active or inactive are those of the source. The rule behind the calls is not given here.

Legend:
[1] = Antitumor activity against human HeLaS3 cells after 24 to 72 hrs by MTT assay; type: functional, cell-based, HeLa S3
How it was run: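 HeLa S-3 cells (MEM, 10% FBS, HEPES, NEAA, 2 mM L-glutamine, 5% CO2, 37 °C) seeded at 2 × 10⁴ cells/ml and cultured 3 h before exposure for 24–72 h at 37 °C. MTT (2 mg/ml) added for 4 h at 37 °C, formazan dissolved in DMSO, A540 read. Viability is expressed as % of control. IC50 is the concentration giving 50% growth inhibition, mean ± S.D. of four independent experiments run in triplicate.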

[2] = Cell cycle arrest in human HeLaS3 cells assessed as accumulation at sub-G1 phase at 5 uM after 24 hrs by flow cytometry; type: functional, cell-based; conditions: HeLa S3
How it was run: (§1)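 HeLa S-3 cells exposed for 6, 12 or 24 h. Cells washed twice in ice-cold PBS, fixed in ice-cold 70% ethanol, and resuspended with 0.1 mg/ml RNase. Stained with […] PI and analysed by flow cytometry. Phase distribution (sub-G1, G1, S, G2/M) is reported as percentage of cells. Controls were untreated.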

[3] = Cell cycle arrest in human HeLaS3 cells assessed as accumulation at S phase at 5 uM after 24 hrs by flow cytometry; type: functional, cell-based; conditions: HeLa S3; how it was run: as §1
[4] = Cell cycle arrest in human HeLaS3 cells assessed as accumulation at S phase at 1 uM after 12 hrs by flow cytometry; type: functional, cell-based; conditions: HeLa S3; how it was run: as §1
[5] = Cell cycle arrest in human HeLaS3 cells assessed as accumulation at sub-G1 phase at 5 uM after 6 hrs by flow cytometry; type: functional, cell-based; conditions: HeLa S3; how it was run: as §1
[6] = Cell cycle arrest in human HeLaS3 cells assessed as accumulation at S phase at 1 uM after 24 hrs by flow cytometry; type: functional, cell-based; conditions: HeLa S3; how it was run: as §1
[7] = Cell cycle arrest in human HeLaS3 cells assessed as accumulation at S phase at 5 uM after 12 hrs by flow cytometry; type: functional, cell-based; conditions: HeLa S3; how it was run: as §1
[8] = Cell cycle arrest in human HeLaS3 cells assessed as accumulation at G1 phase at 1 uM after 12 hrs by flow cytometry; type: functional, cell-based; conditions: HeLa S3; how it was run: as §1
[9] = Cell cycle arrest in human HeLaS3 cells assessed as accumulation at sub-G1 phase at 1 uM after 24 hrs by flow cytometry; type: functional, cell-based; conditions: HeLa S3; how it was run: as §1
[10] = test system: HeLa S3; assay: Induction of apoptosis in human HeLaS3 cells assessed as appearance of fragmented nuclei at 10 times IC50 after 48 hrs by Hoechst staining; type: functional, cell-based
How it was run: (§2)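 Stained with Hoechst 33342 (1 µg/ml) for 40 min at 37 °C. Nuclei were examined by confocal laser microscopy, and apoptosis was scored from chromatin condensation and fragmented nuclei.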

[11] = test system: HeLa S3; assay: Induction of apoptosis in human HeLaS3 cells assessed as appearance of fragmented nuclei at 5 times IC50 after 48 hrs by Hoechst staining; type: functional, cell-based; how it was run: as §2
[12] = Cell cycle arrest in human HeLaS3 cells assessed as accumulation at G1 phase at 1 uM after 24 hrs by flow cytometry; type: functional, cell-based; conditions: HeLa S3; how it was run: as §1
[13] = Cell cycle arrest in human HeLaS3 cells assessed as accumulation at sub-G1 phase at 5 uM after 12 hrs by flow cytometry; type: functional, cell-based; conditions: HeLa S3; how it was run: as §1
[14] = Cell cycle arrest in human HeLaS3 cells assessed as accumulation at G2/M phase at 5 uM after 24 hrs by flow cytometry; type: functional, cell-based; conditions: HeLa S3; how it was run: as §1
[15] = Cell cycle arrest in human HeLaS3 cells assessed as accumulation at G2/M phase at 5 uM after 6 hrs by flow cytometry; type: functional, cell-based; conditions: HeLa S3; how it was run: as §1
[16] = Cell cycle arrest in human HeLaS3 cells assessed as accumulation at G2/M phase at 5 uM after 12 hrs by flow cytometry; type: functional, cell-based; conditions: HeLa S3; how it was run: as §1
[17] = Cell cycle arrest in human HeLaS3 cells assessed as accumulation at G2/M phase at 1 uM after 6 hrs by flow cytometry; type: functional, cell-based; conditions: HeLa S3; how it was run: as §1
[18] = Cell cycle arrest in human HeLaS3 cells assessed as effect on cdk2 protein level at 5 times IC50 by Western blot method; type: functional, cell-based; conditions: HeLa S3
How it was run: (§3)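 HeLa S-3 cells treated for 24 h at 5-fold the IC50, alongside non-treated controls. Cells lysed in RIPA buffer (pH 8.0) with protease inhibitors and the whole-cell extract separated by SDS-PAGE, then transferred to PVDF. Blots blocked in 5% skim milk/TTBS and probed with anti-cdc2, cdk2 or cleaved caspase-3 antibodies (1:1000). β-actin (1:5000) served as loading control. Detection by HRP secondary antibody and ECL.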

[19] = Cell cycle arrest in human HeLaS3 cells assessed as accumulation at S phase at 1 uM after 6 hrs by flow cytometry; type: functional, cell-based; conditions: HeLa S3; how it was run: as §1
[20] = Cell cycle arrest in human HeLaS3 cells assessed as accumulation at sub-G1 phase at 1 uM after 6 hrs by flow cytometry; type: functional, cell-based; conditions: HeLa S3; how it was run: as §1
[21] = Cell cycle arrest in human HeLaS3 cells assessed as accumulation at G1 phase at 5 uM after 6 hrs by flow cytometry; type: functional, cell-based; conditions: HeLa S3; how it was run: as §1
[22] = Cell cycle arrest in human HeLaS3 cells assessed as accumulation at G1 phase at 5 uM after 24 hrs by flow cytometry; type: functional, cell-based; conditions: HeLa S3; how it was run: as §1
[23] = test system: HeLa S3; assay: Induction of apoptosis in human HeLaS3 cells assessed as DNA fragmentation after 24 hrs by agarose gel electrophoresis; type: functional, cell-based
How it was run: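 HeLa S-3 cells exposed for 12–48 h, then pellets lysed in 0.6% sarcosine, 20 mM Tris-HCl pH 7.4, 20 mM EDTA. Lysate treated with RNase A for 2 h at 50 °C, then proteinase K overnight at 50 °C. DNA extracted with phenol/chloroform, run on 2% agarose in TAE at 50 V, stained with ethidium bromide, and visualised under UV.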

[24] = Cell cycle arrest in human HeLaS3 cells assessed as accumulation at G2/M phase at 1 uM after 12 hrs by flow cytometry; type: functional, cell-based; conditions: HeLa S3; how it was run: as §1
[25] = Cell cycle arrest in human HeLaS3 cells assessed as accumulation at G1 phase at 1 uM after 6 hrs by flow cytometry; type: functional, cell-based; conditions: HeLa S3; how it was run: as §1
[26] = Cell cycle arrest in human HeLaS3 cells assessed as accumulation at sub-G1 phase at 1 uM after 12 hrs by flow cytometry; type: functional, cell-based; conditions: HeLa S3; how it was run: as §1
[27] = Cell cycle arrest in human HeLaS3 cells assessed as accumulation at G1 phase at 5 uM after 12 hrs by flow cytometry; type: functional, cell-based; conditions: HeLa S3; how it was run: as §1
[28] = test system: HeLa S3; assay: Induction of apoptosis in human HeLaS3 cells assessed as cleaved caspase-3 at 5 times IC50 by Western blot method; type: functional, cell-based; how it was run: as §3
[29] = Cell cycle arrest in human HeLaS3 cells assessed as accumulation at G2/M phase at 1 uM after 24 hrs by flow cytometry; type: functional, cell-based; conditions: HeLa S3; how it was run: as §1
[30] = Cell cycle arrest in human HeLaS3 cells assessed as accumulation at S phase at 5 uM after 6 hrs by flow cytometry; type: functional, cell-based; conditions: HeLa S3; how it was run: as §1
[31] = Cell cycle arrest in human HeLaS3 cells assessed as increase in cdc2 protein level at 5 times IC50 by Western blot method; type: functional, cell-based; conditions: HeLa S3; how it was run: as §3

CC(C)CNc1cc2c(cn1)[nH]c1ccccc12
IC50 ([1]; Homo sapiens, HeLa S3): 13 µM

CNc1cc2c(cn1)[nH]c1ccccc12
IC50 ([1]; Homo sapiens, HeLa S3): 101 µM

CCNc1cc2c3ccccc3nc-2c[nH]1
IC50 ([1]; Homo sapiens, HeLa S3): 19 µM

c1ccc(CNc2cc3c(cn2)[nH]c2ccccc23)cc1
Activity [2]: 8.3%
Activity [3]: 3.9%
Activity [4]: 9.4%
Activity [5]: 3.3%
Activity [6]: 2.6%
Activity [7]: 12.5%
Activity [8]: 2.9%
Activity [9]: 3.7%
Activity [10]: Active
Activity [11]: Active
Activity [12]: 1.1%
Activity [13]: 3%
Activity [14]: 80.5%
Activity [15]: 47.3%
Activity [16]: 68.1%
Activity [17]: 46.1%
Activity [18]: inactive
Activity [19]: 19%
Activity [20]: 3.8%
Activity [21]: 34%
Activity [22]: 4.9%
Activity [23]: Active
Activity [24]: 84.3%
Activity [25]: 31.5%
Activity [26]: 3.7%
Activity [27]: 13.8%
Activity [28]: Active
Activity [29]: 92.2%
Activity [30]: 12.2%
Activity [31]: Active
IC50 ([1]; Homo sapiens, HeLa S3): 0.12 µM

COC(=O)c1cccc(CNc2cc3c(cn2)[nH]c2ccccc23)c1
IC50 ([1]; Homo sapiens, HeLa S3): 17 µM

C[n+]1cc2[nH]c3ccccc3c2cc1NCc1ccccc1
IC50 ([1]; hela s3): 9.9 µM

c1ccc(CCNc2cc3c(cn2)[nH]c2ccccc23)cc1
IC50 ([1]; Homo sapiens, HeLa S3): 22 µM

CC(C)(C)CNc1cc2c(cn1)[nH]c1ccccc12
IC50 ([1]; Homo sapiens, HeLa S3): 17 µM

c1ccc2c(c1)[nH]c1cnccc12 [NORHARMANE]
IC50 ([1]; Homo sapiens, HeLa S3): > 100 µM
